“And” between values parts separate entries of the source, which are not always exact repeats. Equal entries are not always repeated.

The values below come from publication PMC4948672 (Cancer research, 2015).

The subject of one series is CBP/p300 HAT activity. Conditions: cited from earlier work.
Series [1] concerns the target T1, CBP bromodomain (Homo sapiens, UniProt Q92793). Conditions: read-out: IC50 displacing H3K56ac from the CBP binding site; AlphaScreen, H3K56ac peptide. A general note: Bead proximity is the source of the signal in Alpha formats.
Series [2] concerns MLL-CBP immortalized murine bone marrow cells. Put plainly: WST1 cytotoxicity assay. The class given is cell-based, mouse. Conditions: significant cytotoxicity only at high concentrations and prolonged exposure. The method in brief: (§1)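 WST1 cytotoxicity assay. Cells were murine bone marrow cells immortalized by retroviral MLL-CBP expression, or MLL-AF9 leukemic blasts isolated from mice transplanted with bone marrow retrovirally expressing that oncogene. Signal was expressed as mean percentage of vehicle-treated cells ±SD, n=4; ANOVA with Dunnett multiple comparison.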
Background: Tetrazolium assays rely on reduction of a dye to a coloured formazan, in cell work by metabolically active cells.

The target in series [3] is T2, full-length CBP (Homo sapiens, UniProt Q92793). The format is cell-based. The conditions noted are these: GFP-tagged full-length CBP.
Series [4] concerns 12 stimulated primary human co-cultured cell types. Put plainly: BioMAP panel of stimulated primary co-cultured cell types. The class given is cell-based. The method in brief:
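BioMAP profiling in four human haematopoietic co-culture systems, each treated with test compound: Sag and LPS (peripheral blood mononuclear cells with venular endothelial cells), BT (B cells with peripheral blood mononuclear cells), and IMphg (venular endothelial cells with M1 macrophages). Marker protein read-outs were monitored.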

Series [5] concerns bromodomains of the BET family members. Put plainly: BLI selectivity screen, panel of 42 bromodomains. The class given is binding. Conditions: only BET family identified among 42 bromodomains.
The subject of series [6] is KASUMI-1 cells. Put plainly: apoptosis, 7-AAD/AnnexinV staining. The format is cell-based, human. Conditions: prolonged exposure, day 5, liquid culture.
Series [7] concerns primary blast cells from AML patients. Description: clonogenic growth of primary cells in methylcellulose. The class given is cell-based, human. The conditions noted are these: five AML patients. An outline of the steps:
(§2)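 Primary human cells were grown in methylcellulose with test compound: CD34+ cells from healthy donors (n=3) or AML patient blasts (n=5). Colonies and cell numbers are expressed as mean percentage of vehicle-treated ±SD; ANOVA with Dunnett. Morphology was assessed by Giemsa-Wright stain after DMSO or 5 µM treatment.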

Series [8] has as its system KASUMI-1, MOLM13 and SEM cells. Description: WST1 proliferation/survival assay, single agents and combinations. The conditions noted are these: for activity alone in WST1 assay: single agent, different for each cell line. The format is cell-based, human.
Another series has as its target α1A (Homo sapiens, UniProt P35348). The conditions noted are these: both stereoisomers; low µM region.
The next series relates to MOLM13. Description: clonogenic growth in methylcellulose. The format is cell-based, human. The conditions noted are these: dose dependent. The method in brief:
(§3)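 Human leukemic cell lines were plated in methylcellulose with different doses of test compound, and colony growth was scored. Counts are mean percentage of vehicle-treated ±SD, n=3; ANOVA with Dunnett multiple comparison.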

Series [9] deals with 41 other members of the human bromodomain family. Put plainly: temperature shift assay, selectivity panel. The conditions noted are these: 41 other bromodomains. The class given is binding.
The subject of series [10] is primary murine MLL-AF9+ leukemic blasts. Description: clonogenic re-plating assay in methylcellulose. The format is cell-based, mouse. The method in brief: (§4)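 Methylcellulose colony formation with serial re-plating, using either MLL-CBP immortalized murine bone marrow progenitors or MLL-AF9 leukemic blasts treated with test compound. Colonies are expressed as mean percentage of vehicle-treated ±SD, n=2; ANOVA with Dunnett multiple comparison.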

Series [11] has as its target T2, full-length CBP. The format is cell-based. The conditions noted are these: NanoBRET dose response. On the technique in general: BRET reads energy transfer from a luciferase to a nearby fluorophore.
Series [12] has as its target T3, BRD4(2) (Homo sapiens, UniProt O60885). Description: temperature shift assay. The format is binding. The conditions noted are these: second bromodomain of BRD4.
Series [13] relates to MLL-CBP immortalized murine bone marrow cells. Description: clonogenic growth and replating in methylcellulose. The format is cell-based, mouse. Conditions: more apparent upon re-plating. An outline of the steps:
as §4

The target in series [14] is T3, BRD4(2). Put plainly: isothermal titration calorimetry. The class given is binding.
Another series has as its system MOLM13 cells. Put plainly: WST1 proliferation/survival assay, combination. The format is cell-based, human. Conditions: combination with doxorubicin.
The next series deals with full-length GFP-BRD4 (Homo sapiens, UniProt O60885). Put plainly: NanoBRET, full-length BRD4. The format is cell-based.
Series [15] has as its system MLL-AF9+ AML cells. Put plainly: cell surface marker expression after liquid culture exposure. The conditions noted are these: 5 µM, 3 days. The format is cell-based, mouse.
For series [16], the system named is peripheral CD34+ cells from healthy donors. Put plainly: clonogenic growth of primary cells in methylcellulose. The class given is cell-based, human. Conditions: three healthy donors. An outline of the steps:
as §2

For a further series, the system named is 5HT1. The conditions noted are these: both stereoisomers; low µM region.
The test system of series [17] is KASUMI-1 cells. Put plainly: cell cycle analysis by flow cytometry. Conditions: day 2 and 3, more pronounced at day 6. The class given is cell-based, human.
Series [18] has as its system MLL-AF9+ AML cells. Put plainly: transplantation of pre-treated MLL-AF9+ AML cells into secondary recipients. The format is in vivo, mice. The conditions noted are these: cells pre-treated 5 µM 3 days; 5-50 x 10^3 cells transplanted. An outline of the steps:
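Leukemic blasts were taken from mice that developed AML after transplantation of bone marrow retrovirally expressing MLL-AF9. Blasts were treated ex vivo with 5 µM test compound or DMSO for 3 days. Limiting doses (50 000, 10 000, 5 000, 500 cells) went into irradiated syngeneic secondary recipients, n=4/5 per group. Disease-free survival was compared by log-rank (Mantel-Cox) test.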

Series [19] has as its target T1, CBP bromodomain. The class given is binding. The conditions noted are these: read-out: dissociation constant (KD); ITC, in solution.
In a further series the test system is KASUMI-1. Description: clonogenic growth in methylcellulose. The conditions noted are these: dose dependent. The format is cell-based, human. An outline of the steps:
as §3

The next series concerns the target isolated CBP bromodomain (Homo sapiens, UniProt Q92793). Put plainly: NanoBRET, NanoLuc CBP bromodomain / Halo-tagged Histone H3.3. The format is cell-based. The conditions noted are these: read-out: cellular IC50, construct containing the bromodomain only.
The target in series [20] is T1, CBP bromodomain. Put plainly: temperature shift assay. The class given is binding.
For series [21], the system named is 12 human cell lines that form visible colonies in methylcellulose. Description: clonogenic growth in methylcellulose, human leukemic cell line panel. The class given is cell-based. Conditions: all 12 colony-forming human leukemic lines.
The target of another series is p300 (Homo sapiens, UniProt Q09472). Put plainly: ChIP-PCR of p300 occupancy at TNFSF13B and ID2. The class given is cell-based. The conditions noted are these: KASUMI-1, 3 µM.
The next series concerns the target CBP (Homo sapiens, UniProt Q92793). Conditions: BLI.
The target of a further series is BRD4(1) (Homo sapiens, UniProt O60885). Description: isothermal titration calorimetry. The format is binding.
The next series concerns SEM cells. Put plainly: clonogenic growth in methylcellulose. The conditions noted are these: dose dependent. The format is cell-based, human. The method in brief: as §3
The subject of series [22] is primary murine MLL-AF9+ leukemic blasts. Description: WST1 cytotoxicity assay. The class given is cell-based, mouse. An outline of the steps: as §1
The nature of a further series: pharmacokinetic study. The format is in vivo. Conditions: mice.
Series [23] has as its system MLL-AF9 expressing blasts. Put plainly: extreme limiting dilution analysis. The format is cell-based, mouse. Conditions: 5µM for 3 days; vehicle 1/2.3. The method in brief:
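MLL-AF9 leukemic blasts from diseased mice were exposed ex vivo to 5 µM test compound or DMSO for 3 days, then plated at limiting dilution (highest dose 10 cells). A limiting dilution model fitted on a log-fraction plot gave stem cell frequency with 95% confidence intervals. Groups were compared by an overall chi-square test.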

For the next series, the target named is p300 bromodomain (Homo sapiens, UniProt Q09472). Put plainly: isothermal titration calorimetry. The format is binding. The conditions noted are these: read-out: dissociation constant (KD); ITC, in solution.
Another series has as its target H3K56ac peptide. Description: ITC.

T1 sequence (Q92793 1085-1192 limits assumed): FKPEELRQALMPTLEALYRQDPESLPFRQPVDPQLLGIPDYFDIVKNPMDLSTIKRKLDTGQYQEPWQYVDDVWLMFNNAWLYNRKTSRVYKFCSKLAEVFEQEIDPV
T2 sequence (Q92793 whole entry): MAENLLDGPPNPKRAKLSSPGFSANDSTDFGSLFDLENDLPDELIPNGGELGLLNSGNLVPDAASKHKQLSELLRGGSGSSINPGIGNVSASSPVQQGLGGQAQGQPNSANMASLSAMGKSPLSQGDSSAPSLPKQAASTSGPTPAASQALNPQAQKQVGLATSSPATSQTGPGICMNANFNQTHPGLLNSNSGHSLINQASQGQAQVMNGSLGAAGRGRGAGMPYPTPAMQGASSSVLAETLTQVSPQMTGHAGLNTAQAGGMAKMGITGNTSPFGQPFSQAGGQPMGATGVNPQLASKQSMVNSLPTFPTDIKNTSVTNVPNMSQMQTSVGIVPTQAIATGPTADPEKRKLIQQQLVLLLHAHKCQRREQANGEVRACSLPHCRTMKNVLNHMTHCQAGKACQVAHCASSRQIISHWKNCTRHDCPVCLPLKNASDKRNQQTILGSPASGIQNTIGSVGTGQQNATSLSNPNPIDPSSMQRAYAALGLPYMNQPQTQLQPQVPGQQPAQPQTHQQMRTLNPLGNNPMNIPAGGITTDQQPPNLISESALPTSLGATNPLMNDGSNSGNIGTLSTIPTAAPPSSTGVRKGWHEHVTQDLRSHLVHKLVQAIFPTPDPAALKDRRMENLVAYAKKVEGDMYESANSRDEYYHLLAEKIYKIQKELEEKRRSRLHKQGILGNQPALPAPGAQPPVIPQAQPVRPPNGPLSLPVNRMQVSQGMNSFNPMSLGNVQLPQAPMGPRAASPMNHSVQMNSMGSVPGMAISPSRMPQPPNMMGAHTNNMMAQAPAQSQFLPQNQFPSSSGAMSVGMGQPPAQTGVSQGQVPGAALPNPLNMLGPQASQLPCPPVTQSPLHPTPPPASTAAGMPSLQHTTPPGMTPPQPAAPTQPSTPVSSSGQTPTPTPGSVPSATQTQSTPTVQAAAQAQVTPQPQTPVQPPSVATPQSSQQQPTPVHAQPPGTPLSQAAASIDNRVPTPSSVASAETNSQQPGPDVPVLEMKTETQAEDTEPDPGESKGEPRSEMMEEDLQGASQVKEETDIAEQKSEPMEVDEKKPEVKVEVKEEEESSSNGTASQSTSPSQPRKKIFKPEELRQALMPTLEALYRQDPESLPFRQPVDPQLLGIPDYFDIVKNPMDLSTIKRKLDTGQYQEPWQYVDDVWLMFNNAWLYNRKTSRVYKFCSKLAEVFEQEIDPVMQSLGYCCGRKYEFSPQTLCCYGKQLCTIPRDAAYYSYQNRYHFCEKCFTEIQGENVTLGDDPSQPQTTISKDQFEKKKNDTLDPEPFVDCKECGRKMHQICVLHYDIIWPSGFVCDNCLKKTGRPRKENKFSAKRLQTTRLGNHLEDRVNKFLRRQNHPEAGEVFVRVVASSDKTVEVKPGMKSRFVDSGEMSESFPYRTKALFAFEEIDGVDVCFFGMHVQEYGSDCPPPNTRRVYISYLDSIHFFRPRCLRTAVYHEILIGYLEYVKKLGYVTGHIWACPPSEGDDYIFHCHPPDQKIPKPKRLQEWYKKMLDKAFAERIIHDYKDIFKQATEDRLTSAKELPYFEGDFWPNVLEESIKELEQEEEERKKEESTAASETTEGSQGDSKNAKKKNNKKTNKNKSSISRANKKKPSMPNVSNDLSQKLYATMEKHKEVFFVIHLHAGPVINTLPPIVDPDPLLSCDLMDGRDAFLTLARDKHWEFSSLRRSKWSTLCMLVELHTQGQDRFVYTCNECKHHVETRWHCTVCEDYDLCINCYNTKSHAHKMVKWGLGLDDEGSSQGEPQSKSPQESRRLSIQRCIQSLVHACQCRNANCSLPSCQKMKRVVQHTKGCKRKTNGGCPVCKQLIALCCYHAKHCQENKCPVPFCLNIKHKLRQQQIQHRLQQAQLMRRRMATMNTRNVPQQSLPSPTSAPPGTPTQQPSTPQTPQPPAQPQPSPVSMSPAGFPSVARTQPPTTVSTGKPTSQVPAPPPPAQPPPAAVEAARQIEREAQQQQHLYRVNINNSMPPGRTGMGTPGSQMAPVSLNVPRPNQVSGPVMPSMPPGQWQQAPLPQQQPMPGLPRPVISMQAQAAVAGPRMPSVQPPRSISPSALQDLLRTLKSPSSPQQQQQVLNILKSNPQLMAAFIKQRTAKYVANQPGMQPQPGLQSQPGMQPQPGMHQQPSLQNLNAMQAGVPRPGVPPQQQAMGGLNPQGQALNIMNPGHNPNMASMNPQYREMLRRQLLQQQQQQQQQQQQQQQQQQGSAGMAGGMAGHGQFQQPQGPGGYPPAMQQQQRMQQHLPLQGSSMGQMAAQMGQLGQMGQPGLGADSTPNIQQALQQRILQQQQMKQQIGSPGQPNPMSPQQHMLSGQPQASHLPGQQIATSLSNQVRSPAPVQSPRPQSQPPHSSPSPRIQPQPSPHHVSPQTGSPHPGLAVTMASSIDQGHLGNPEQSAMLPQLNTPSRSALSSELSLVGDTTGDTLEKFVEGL
Chain of p300 (Q09472 whole entry): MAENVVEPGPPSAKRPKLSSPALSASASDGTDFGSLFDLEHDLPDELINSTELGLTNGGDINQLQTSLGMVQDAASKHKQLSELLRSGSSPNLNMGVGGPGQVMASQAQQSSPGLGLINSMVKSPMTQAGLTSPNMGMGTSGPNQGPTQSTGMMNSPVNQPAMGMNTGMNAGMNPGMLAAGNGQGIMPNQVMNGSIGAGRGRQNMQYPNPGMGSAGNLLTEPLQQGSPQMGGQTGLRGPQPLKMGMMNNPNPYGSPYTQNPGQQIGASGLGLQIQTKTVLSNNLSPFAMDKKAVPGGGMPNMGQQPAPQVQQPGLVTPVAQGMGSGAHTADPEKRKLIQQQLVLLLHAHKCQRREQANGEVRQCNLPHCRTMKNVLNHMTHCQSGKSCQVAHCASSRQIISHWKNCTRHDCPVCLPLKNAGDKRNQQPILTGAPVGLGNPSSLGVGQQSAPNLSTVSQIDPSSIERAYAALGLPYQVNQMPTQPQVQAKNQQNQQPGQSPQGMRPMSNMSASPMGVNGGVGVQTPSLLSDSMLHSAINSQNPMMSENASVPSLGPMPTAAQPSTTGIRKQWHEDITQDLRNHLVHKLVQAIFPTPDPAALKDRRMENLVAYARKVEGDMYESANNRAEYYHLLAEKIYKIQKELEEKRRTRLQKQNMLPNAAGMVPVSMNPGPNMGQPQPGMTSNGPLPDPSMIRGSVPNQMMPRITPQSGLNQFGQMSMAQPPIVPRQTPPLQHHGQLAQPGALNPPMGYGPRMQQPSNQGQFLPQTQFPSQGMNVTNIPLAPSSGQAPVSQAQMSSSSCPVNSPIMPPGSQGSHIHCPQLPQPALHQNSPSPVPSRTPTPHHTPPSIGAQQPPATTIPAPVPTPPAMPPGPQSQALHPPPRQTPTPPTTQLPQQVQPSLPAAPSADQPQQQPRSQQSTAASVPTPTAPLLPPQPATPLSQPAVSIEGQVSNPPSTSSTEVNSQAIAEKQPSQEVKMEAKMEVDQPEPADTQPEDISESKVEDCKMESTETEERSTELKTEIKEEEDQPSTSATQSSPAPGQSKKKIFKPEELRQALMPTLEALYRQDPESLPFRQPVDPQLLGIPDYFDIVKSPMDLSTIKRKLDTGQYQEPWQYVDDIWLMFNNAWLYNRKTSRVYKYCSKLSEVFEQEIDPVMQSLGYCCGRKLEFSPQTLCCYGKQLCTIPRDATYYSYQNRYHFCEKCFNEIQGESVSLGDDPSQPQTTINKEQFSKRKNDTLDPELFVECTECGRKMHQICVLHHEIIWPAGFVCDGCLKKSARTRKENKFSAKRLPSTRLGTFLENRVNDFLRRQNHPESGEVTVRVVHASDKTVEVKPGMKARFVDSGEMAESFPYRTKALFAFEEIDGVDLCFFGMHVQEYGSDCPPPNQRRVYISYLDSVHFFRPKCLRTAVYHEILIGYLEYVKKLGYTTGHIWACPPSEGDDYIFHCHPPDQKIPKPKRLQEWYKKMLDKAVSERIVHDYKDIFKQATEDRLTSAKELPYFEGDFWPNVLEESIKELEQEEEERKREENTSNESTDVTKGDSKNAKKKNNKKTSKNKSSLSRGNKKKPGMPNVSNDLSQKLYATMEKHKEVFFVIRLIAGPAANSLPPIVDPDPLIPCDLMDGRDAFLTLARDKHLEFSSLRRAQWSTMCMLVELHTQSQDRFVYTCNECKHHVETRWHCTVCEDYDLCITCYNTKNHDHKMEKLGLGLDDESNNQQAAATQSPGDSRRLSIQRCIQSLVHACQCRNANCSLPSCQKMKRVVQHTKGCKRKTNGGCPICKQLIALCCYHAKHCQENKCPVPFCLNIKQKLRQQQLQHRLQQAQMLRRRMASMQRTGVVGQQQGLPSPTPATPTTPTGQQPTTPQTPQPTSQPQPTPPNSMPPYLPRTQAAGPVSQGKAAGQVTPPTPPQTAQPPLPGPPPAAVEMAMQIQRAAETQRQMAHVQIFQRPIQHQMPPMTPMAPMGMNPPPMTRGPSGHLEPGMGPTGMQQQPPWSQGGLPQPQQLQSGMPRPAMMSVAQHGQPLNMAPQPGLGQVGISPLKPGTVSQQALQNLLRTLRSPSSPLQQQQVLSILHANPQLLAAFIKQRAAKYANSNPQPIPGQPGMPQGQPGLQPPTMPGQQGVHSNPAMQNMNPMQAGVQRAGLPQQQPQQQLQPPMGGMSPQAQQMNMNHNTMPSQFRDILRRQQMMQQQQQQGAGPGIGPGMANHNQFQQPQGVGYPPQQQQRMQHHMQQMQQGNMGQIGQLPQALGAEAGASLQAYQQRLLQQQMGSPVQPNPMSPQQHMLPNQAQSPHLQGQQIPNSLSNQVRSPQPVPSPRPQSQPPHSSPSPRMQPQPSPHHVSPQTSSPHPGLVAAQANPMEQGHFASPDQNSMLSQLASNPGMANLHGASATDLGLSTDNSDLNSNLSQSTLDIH
Chain of p300 bromodomain (Q09472 1049-1156 limits assumed): as the sequence (Q92793 1085-1192 limits assumed) above, with N47S, V73I, F93Y, A98S counted along it
Chain of CBP (Q92793 1085-1192 limits assumed): as the sequence (Q92793 1085-1192 limits assumed) above
Chain of isolated CBP bromodomain (Q92793 1085-1192 limits assumed): as above

Take `CC1=NN(c2ccc(C(=O)O)cc2)C(=O)/C1=C\c1ccc(-c2cc(C)c(C)cc2[N+](=O)[O-])o1` [C646]: the HAT inhibitory activity result in the series with CBP/p300 HAT activity was “low µM activity”.

As usually defined, the IC50 is the concentration at which inhibition is half-maximal. The term ΔTm denotes the change in melting temperature against a reference sample. As usually defined, the Kd is a measure of binding affinity in units of concentration. The term half-life denotes the time needed for the level to fall by half in the phase considered. What is called Cmax is the peak of the concentration-time curve. `CCC(=O)N1CCOc2c(cc(-c3ccc(OC)c(OC)c3)cc2OC[C@H]2CCCN(C)C2)C1` [I-CBP112]: the values for the IC50 at CBP bromodomain [1] and at isolated CBP bromodomain were 170 nM and 600 ± 50 nM, respectively. The cell survival entry in series [2] is given as “did not affect cell survival”. In addition, the FRAP recovery times entry on full-length CBP [3] is “did not lead to decreased recovery times”. For the same compound, in series [4], the “expression level of CCL2” value is “no effect”. The “expression level of Selectin (CD62)” value in [4] is “no effect”. For the same compound, in series [4], the “expression of IL10” value is “down-regulated”. The “expression of VCAM1/CD106” value in series [4] was “down-regulated”. For the same compound, the “secreted IgG” value in series [4] is “up-regulated”. Further, the “off-target activity in BLI screen” value in [5] is listed as “weak off-target activity”. Further, in the series on KASUMI-1 cells [6], the apoptosis entry is “signs of apoptosis”. In series [7], the “number of colonies and cells in MC” value is on record as “dose dependent reduction”. Besides, the “synergy (Chou-Talalay)” value in series [8] (combination with JQ1) is listed as “strong synergy”; in series [8] (combination with doxorubicin, except MOLM13) it was “strong synergy”. Moreover, the “interaction in selectivity panel” value on α1A and in the series with 5HT1 was “weak interaction” in each case. Further, the clonogenic growth entry with MOLM13 is “significantly impaired”; in series [13], “significantly reduced”; in the series on KASUMI-1 it was “significantly impaired”; in series [21], “significantly reduced”; in the series on SEM cells it was “significantly impaired”. Moreover, the ΔTm values entry in series [9] is given as “low”. In addition, the “self-renewal in clonogenic re-plating” value in [10] is “significantly impaired”. The “effect on recruitment of full-length CBP to chromatin” value on full-length CBP [11] was “no significant effect”. Besides, the ΔTm on BRD4(2) [12] stood at 0.6 °C. Moreover, the fold selectivity on BRD4(2) [14] (CBP over BRD4(2), from ITC KDs) is 132 fold; on BRD4(1) (CBP over BRD4(1), from ITC KDs), 37 fold. In addition, the Kd at BRD4(2) [14] (ITC) is 20000 nM; at CBP bromodomain [19], 151 ± 6 nM; on CBP, 142 nM; on BRD4(1) (ITC), 5600 nM; on p300 bromodomain it was 167 ± 8 nM. The synergism result in the series with MOLM13 cells is on record as “less pronounced”. Also, the “displacement of full-length BRD4” value at full-length GFP-BRD4 is “No displacement”. For the same compound, the c-Kit/CD117 expression entry with MLL-AF9+ AML cells [15] was “slightly decreased”. Also, in the series on MLL-AF9+ AML cells [15], the “granulocyte marker Gr-1 expression” value is “slightly decreased”. The “colony number in MC” value in series [16] is “did not affect”. Further, in the series on KASUMI-1 cells [17], the cell cycle effect result is “prominent G1 arrest”. The “time of disease development in recipient mice” value in the series with MLL-AF9+ AML cells [18] is listed as “significantly later”. Also, the “ΔTm (stabilization of melting temperature)” value on CBP bromodomain [20] is 7.8 ºC. The “displacement of p300 from chromatin” value at p300 (8h) is “did not see significant displacement”. Further, the p300 occupancy entry on p300 (4 days, vs DMSO) is “increased p300 occupancy”. Besides, the cytotoxicity entry in series [22] is reported as “without significant cytotoxicity”. For the same compound, in “pharmacokinetic study” (IP 3 mg/kg), the AUC came to 384 ng/h/mL. For the same compound, the half-life in the series “pharmacokinetic study” (IP 3 mg/kg) stood at 36 ± 6 min. For the same compound, the “mean Cmax” value in “pharmacokinetic study” (IP 3 mg/kg) was determined as 590 ng/mL. Besides, the “bioavailability F%” value in “pharmacokinetic study” (IP vs IV, (AUCt/Dip)/(AUC∞/Div)) is 114 ± 63%. The blood clearance entry in “pharmacokinetic study” (IV 1.2 mg/kg) is reported as “high”. The volume distribution entry in the series “pharmacokinetic study” (IV 1.2 mg/kg) is “moderate”. Moreover, the Cmax in the series “pharmacokinetic study” (read-out: mean Cmax, IP 3 mg/kg, n=3) turned out to be 1260 ± 740 nM. Further, the “estimated stem cell frequency” value in series [23] was “significant decrease and 1/13”.

Regarding `Cc1sc2c(c1C)C(c1ccc(Cl)cc1)=N[C@@H](CC(=O)OC(C)(C)C)c1nnc(C)n1-2` [JQ1, reference compound], in series [4], the “expression of IL10” value is given as “down-regulated”, the “expression of VCAM1/CD106” value is on record as “down-regulated” and the “secreted IgG” value is given as “strongly down-regulated”. Further, the “activity alone in WST1 assay” value in series [8] is recorded as “low nM activity”.

With `COc1cccc2c1C(=O)c1c(O)c3c(c(O)c1C2=O)C[C@@](O)(C(=O)CO)C[C@@H]3O[C@H]1C[C@H](N)[C@H](O)[C@H](C)O1` [doxorubicin, reference compound], the “activity alone in WST1 assay” value in series [8] is given as “low nM activity”.

As for CBP bromodomain (domain or fragment), the equilibrium dissociation constant (Kd) in the series with H3K56ac peptide stood at 13800 nM.
